Results reported in ChEMBL document CHEMBL4219025 (J Med Chem, 2018).
Activity calls are given as the source filed them. The calls are words filed in the database; no cut-off is given here.

How the values were obtained:
[1] = target: T1, NAD-dependent protein deacetylase sirtuin-1 (Homo sapiens, UniProt Q96EB6); assay: Inhibition of recombinant human GST-tagged Sirt1 (133 to 747 residues) using Z-(Ac)Lys-AMC as substrate measured after 4 hrs by high-throughput fluorescence based assay
T1 sequence (Q96EB6 whole entry): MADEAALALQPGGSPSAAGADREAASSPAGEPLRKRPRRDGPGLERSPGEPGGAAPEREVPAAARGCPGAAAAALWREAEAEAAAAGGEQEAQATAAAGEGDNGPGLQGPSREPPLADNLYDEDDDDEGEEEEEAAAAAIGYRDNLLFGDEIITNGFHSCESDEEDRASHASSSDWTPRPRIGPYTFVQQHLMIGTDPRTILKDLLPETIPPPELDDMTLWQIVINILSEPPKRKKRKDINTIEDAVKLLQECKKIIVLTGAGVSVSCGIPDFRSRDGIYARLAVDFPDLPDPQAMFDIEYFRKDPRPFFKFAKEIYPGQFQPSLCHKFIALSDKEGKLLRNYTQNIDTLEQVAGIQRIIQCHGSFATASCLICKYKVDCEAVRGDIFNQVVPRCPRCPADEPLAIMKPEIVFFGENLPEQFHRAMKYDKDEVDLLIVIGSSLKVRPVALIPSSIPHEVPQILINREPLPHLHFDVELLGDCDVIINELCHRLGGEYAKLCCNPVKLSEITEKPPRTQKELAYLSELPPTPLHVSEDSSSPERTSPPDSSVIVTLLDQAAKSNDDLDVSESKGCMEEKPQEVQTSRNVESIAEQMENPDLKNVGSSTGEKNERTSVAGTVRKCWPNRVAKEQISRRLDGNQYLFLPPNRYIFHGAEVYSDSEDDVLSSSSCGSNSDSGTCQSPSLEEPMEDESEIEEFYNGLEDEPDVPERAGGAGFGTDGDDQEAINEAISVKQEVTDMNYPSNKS

[2] = target: T2, NAD-dependent protein deacetylase sirtuin-3, mitochondrial (Homo sapiens, UniProt Q9NTG7); assay: Inhibition of recombinant human His10-tagged Sirt3 (118 to 395 residues) expressed in Escherichia coli BL21(DE3) using Z-(Ac)Lys-AMC as substrate measured after 4 hrs by high-throughput fluorescence based assay
T2 sequence (Q9NTG7 whole entry): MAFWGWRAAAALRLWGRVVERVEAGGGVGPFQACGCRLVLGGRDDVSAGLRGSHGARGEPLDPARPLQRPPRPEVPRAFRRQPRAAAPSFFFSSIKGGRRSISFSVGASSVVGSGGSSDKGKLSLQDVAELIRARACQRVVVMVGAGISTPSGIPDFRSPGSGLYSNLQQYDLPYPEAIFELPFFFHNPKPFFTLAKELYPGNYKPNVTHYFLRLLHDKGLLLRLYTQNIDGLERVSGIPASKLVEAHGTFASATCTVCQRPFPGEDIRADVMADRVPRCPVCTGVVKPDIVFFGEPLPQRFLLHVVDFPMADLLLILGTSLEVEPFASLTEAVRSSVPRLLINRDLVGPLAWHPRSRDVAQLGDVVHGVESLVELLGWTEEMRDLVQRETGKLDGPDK

[3] = target: T3, NAD-dependent protein deacetylase sirtuin-2 (Homo sapiens, UniProt Q8IXJ6); assay: Inhibition of recombinant human His10-tagged Sirt2 (56 to 356 residues) expressed in Escherichia coli BL21(DE3) using Z-(Ac)Lys-AMC as substrate measured after 4 hrs by high-throughput fluorescence based assay
T3 sequence (Q8IXJ6 whole entry): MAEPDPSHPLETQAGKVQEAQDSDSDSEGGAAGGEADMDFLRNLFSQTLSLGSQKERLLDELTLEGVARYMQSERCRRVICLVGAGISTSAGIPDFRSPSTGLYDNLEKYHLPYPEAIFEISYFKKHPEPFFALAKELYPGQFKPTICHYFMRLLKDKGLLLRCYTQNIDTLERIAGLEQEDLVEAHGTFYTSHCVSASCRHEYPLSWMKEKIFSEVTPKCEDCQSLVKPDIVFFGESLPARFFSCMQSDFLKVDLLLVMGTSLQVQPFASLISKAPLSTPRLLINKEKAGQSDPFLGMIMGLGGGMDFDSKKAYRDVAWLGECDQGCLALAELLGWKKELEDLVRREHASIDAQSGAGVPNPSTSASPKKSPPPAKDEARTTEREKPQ

[4] = target: T4, Protein cereblon/NAD-dependent protein deacetylase sirtuin-2 (Homo sapiens) (UniProt Q8IXJ6+Q96SW2); assay: Induction of cereblon-mediated Sirt2 degradation in human HeLa cells at 0.05 to 5 uM after 4 hrs by Western blot method; type: cell-based
T4 sequence (Q96SW2 whole entry, looked up, one chain of several): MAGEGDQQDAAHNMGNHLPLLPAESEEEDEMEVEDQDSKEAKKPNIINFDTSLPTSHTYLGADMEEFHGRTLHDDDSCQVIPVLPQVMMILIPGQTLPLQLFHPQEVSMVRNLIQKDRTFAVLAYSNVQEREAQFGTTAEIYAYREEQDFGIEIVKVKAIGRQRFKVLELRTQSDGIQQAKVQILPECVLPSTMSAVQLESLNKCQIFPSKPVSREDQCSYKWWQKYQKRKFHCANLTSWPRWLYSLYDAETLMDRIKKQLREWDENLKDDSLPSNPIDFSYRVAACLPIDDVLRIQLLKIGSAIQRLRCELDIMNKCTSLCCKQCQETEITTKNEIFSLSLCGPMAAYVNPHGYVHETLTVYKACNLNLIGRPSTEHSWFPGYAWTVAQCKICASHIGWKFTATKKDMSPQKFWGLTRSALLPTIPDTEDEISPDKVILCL
In short: (§1)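 HeLa cells in DMEM high glucose with 10% FCS, 37 °C, 5% CO2; 2x10^5 cells per 6-well (endogenous Sirt1/Sirt2) or 2x10^4 EGFP-Sirt2-HeLa per 24-well. Cycloheximide applied before compound (5 µg/ml 6-well, 3 µg/ml 24-well); 4 h default incubation, DMSO controls. Lysed in reducing sample buffer, 10% SDS-PAGE, PVDF, rabbit anti-Sirt2/Sirt1/GAPDH 1:5000, ECL; background-subtracted band intensities normalized to mean control.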

[5] = target: T4, Protein cereblon/NAD-dependent protein deacetylase sirtuin-2 (Homo sapiens); assay: Induction of cereblon-mediated EGFP-fused Sirt2 (unknown origin) degradation expressed in human HeLa cells at 10 uM after 4 hrs in presence of 2-(4,6-dimethylpyrimidin-2-ylthio)-N-(5-(3-((1-(2-methoxyethyl)-1H-1,2,3-triazol-4-yl)methoxy)benzyl)thiazol-2-yl)acetamide and proteosome inhibitor MG132 by Western blot method; type: cell-based; in short: as §1
[6] = target: T4, Protein cereblon/NAD-dependent protein deacetylase sirtuin-2 (Homo sapiens); assay: Induction of cereblon-mediated EGFP-fused Sirt2 degradation in human HeLa cells assessed as increase in tubulin acetlyation at 10 uM after 4 hrs by DAPI dye-based immunofluorescent microscopic analysis; type: cell-based
[7] = target: T4, Protein cereblon/NAD-dependent protein deacetylase sirtuin-2 (Homo sapiens); assay: Induction of cereblon-mediated Sirt2 degradation in human HeLa cells after 4 hrs by Western blot method; type: cell-based; in short: as §1
[8] = target: T4, Protein cereblon/NAD-dependent protein deacetylase sirtuin-2 (Homo sapiens); assay: Induction of cereblon-mediated Sirt2 degradation in human HeLa cells at 10 uM after 2 hrs by Western blot method; type: cell-based; in short: as §1
[9] = target: T4, Protein cereblon/NAD-dependent protein deacetylase sirtuin-2 (Homo sapiens); assay: Induction of cereblon-mediated EGFP-fused Sirt2 (unknown origin) degradation expressed in human HeLa cells at 10 uM after 4 hrs by Hoechst 33342 staining-based fluorescent microscopic method; type: cell-based
In short: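 Live EGFP-Sirt2-expressing HeLa cells: 2x10^4 cells seeded on glass imaging dishes in complete medium overnight, treated with 10 μM compound for 4 h (DMSO controls), medium switched to phenol red-free DMEM, nuclei stained 0.5 µg/mL Hoechst 33342 for 5 min; confocal live imaging with 40× oil objective.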

[10] = target: T4, Protein cereblon/NAD-dependent protein deacetylase sirtuin-2 (Homo sapiens); assay: Induction of cereblon-mediated Sirt2 degradation in human HeLa cells at 10 uM after 1 to 6 hrs by Western blot method; type: cell-based; in short: as §1
[11] = target: Protein cereblon/NAD-dependent protein deacetylase sirtuin-1 (Homo sapiens) (UniProt Q96EB6+Q96SW2); assay: Induction of cereblon-mediated Sirt1 degradation in human HeLa cells at 10 uM after 1 to 6 hrs by Western blot method; type: cell-based; in short: as §1
Protein cereblon/NAD-dependent protein deacetylase sirtuin-1 (Homo sapiens), sequence (Q96SW2 whole entry, looked up, one chain of several): as above

IC50 [1] | IC50 [2] | IC50 [3] | also measured | SMILES
> 100 µM | > 100 µM | 0.16 µM |  | Cc1cc(C)nc(SCC(=O)Nc2ncc(Cc3cccc(OCc4cn(Cc5ccccc5)nn4)c3)s2)n1
100 µM | > 100 µM |  | Activity [4]: inactive | COCCn1cc(COc2cccc(Cc3cnc(NC(=O)CSc4nc(C)cc(C)n4)s3)c2)nn1
> 100 µM | > 100 µM |  |  | Cc1cc(C)nc(SCC(=O)Nc2ncc(Cc3cccc4ccccc34)s2)n1
 |  |  | Activity [4]: inactive | O=C1CCC(N2C(=O)c3ccccc3C2=O)C(=O)N1 (stereo not given)
> 100 µM | > 100 µM | 0.25 µM | Activity [5]: inactive; Activity [6]: Active; Activity [7]: Dose-dependent effect; Activity [8]: Active; Activity [9]: Active; Activity [10]: Active; Activity [11]: inactive | Cc1cc(C)nc(SCC(=O)Nc2ncc(Cc3cccc(OCc4cn(CCCCNC(=O)COc5cccc6c5C(=O)N(C5CCC(=O)NC5=O)C6=O)nn4)c3)s2)n1 (stereo not given)
> 100 µM |  | 2.4 µM |  | C#CCOc1cccc(Cc2cnc(NC(=O)CSc3nc(C)cc(C)n3)s2)c1
> 100 µM | > 100 µM | 0.31 µM |  | Cc1cc(C)nc(SCC(=O)Nc2ncc(Cc3cccc(OCc4cn(CCOCCOCCOCCOCCOCCOCCOCCOCCOCCOCCOCCNC(=O)CCCCC5SCC6NC(=O)NC65)nn4)c3)s2)n1 (stereo not given)
> 100 µM |  |  |  | Cc1cc(C)nc(SCC(=O)Nc2ncc(Cc3cccc4ccc(Cl)cc34)s2)n1
